# Activity calls are given as the source filed them.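 The calls were made as follows: active = duplicate-averaged activation above buffer control mean plus 5 SD of those controls; inactive = the rest.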
# Test: thallium flux activation in parental CHO cells, counter-screen for KCNQ1 potentiator project (AID 493006);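 as to activation: fluorescence ratio of max minus min over baseline after K+ and Tl+ depolarization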
# Conditions: parental CHO-K1 cells, FluxOR thallium flux, at 10 µM; hits give high values
# How it was run: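 Material: parental CHO-K1 cells, FluxOR dye-loaded; Also added: Potassium/thallium depolarization pulse; Schedule: overnight 37 °C plating, 90 min dye, 20 min dark compound; Signal: kinetic FluxOR fluorescence, 10 s baseline, 110 s after stimulus.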
SMILES,activation,outcome
Cc1ccc(OCC(=O)NNC(=O)C(=O)NC(C)(C)C)cc1,170% (active),–
Oc1c(Br)cc(Br)cc1C=Nc1cccnc1,146% (active),–
N#Cc1ccc(-c2nc3ccc(Br)cc3c(=O)n2O)cc1,300% (active),–
COc1ccc(C(=O)N2CCC(n3nccc3NC(=O)C3CCOC3)CC2)cc1 (stereo not given),–,inactive
S=c1nn[nH]n1C12CC3CC(CC(C3)C1)C2,206% (active),–
Oc1c(N=NC(=S)Nc2ccccc2F)c2ccccc2n1Cc1ccccc1Cl,180% (active),–
Cc1[nH]n(C(N)=S)c(=O)c1N=Nc1ccc2ccccc2c1,150% (active),–
CCCCn1c(-c2csc3c2CCC(C)C3)n[nH]c1=S (stereo not given),145% (active),–
O=C(NC(=S)N1CCc2ccccc21)c1ccccc1,308% (active),–
Cc1ccccc1-c1nc(-c2ccccn2)no1,–,inactive
O=C(CSc1nc2ccccc2s1)c1cc2ccccc2o1,–,inactive
Oc1ccc(CN2CCCCC2)c2cccnc12,170% (active),–
COc1ccc(-n2nc(C(=O)NCC(=O)N3CCC(C(N)=O)CC3)c3ccccc3c2=O)cc1,–,inactive
CN(C)c1ccc(-c2nn3c(-c4ccccc4Cl)nnc3s2)cc1,–,inactive
Cc1cc(C)n(CCNS(=O)(=O)c2ccccc2)n1,–,inactive
Cc1cc(C=NCCO)c(C)n1-c1cc(Cl)ccc1Cl,–,inactive
Cc1ccc(-c2nc3ccc(Cl)cc3c(=O)n2O)cc1,558% (active),–
O=C(CC(=O)c1ccccc1O)c1cccc(F)c1,164% (active),–
O=C(O)CCSc1ncnc2sc(-c3ccccc3)cc12,180% (active),–
S=c1nc2ccccc2c2nc(-c3ccccc3)[nH]n12,–,inactive

SMILES,activation,outcome
N=c1ncn(Cc2ccccc2)c2nc(SCCOc3ccccc3)[nH]c12,–,inactive
CC1CCCC(NC(=S)NC(=O)c2ccccc2Br)C1C (stereo not given),–,inactive
C=CCNC(=S)Nc1sc2c(c1C(=O)OCC)CC(C(C)C)OC2 (stereo not given),268% (active),–
O=C1N(Cc2ccc(F)cc2)CCN1c1ccc(F)cc1,149% (active),–
Cc1c(C(=O)NC(=S)NCc2cccnc2)oc2ccccc12,–,inactive
O=C(c1ccccc1)N1CCCC(c2ccc(Cl)cc2)=N1,–,inactive
CCCc1cc2c(-c3ccccc3)cc(=O)oc2cc1OCc1ccc(C(=O)O)o1,193% (active),–
CSc1nsc(SCC(=O)Nc2ccccc2)n1,–,inactive
CN(C)S(=O)(=O)c1ccc(Cl)c(NC(=O)CN2CCCCCC2)c1,–,inactive
CCc1ccc(/C=N/NC(=O)Cc2cccn2C)cc1,–,inactive
O=C1c2cccc3cccc(c23)C(=O)N1c1cccc(O)c1,–,inactive
COc1cccc(C(=O)NC(=S)Nc2ccc3c4c(cccc24)CC3)c1,–,inactive
CCOc1ccccc1NC(=O)C(=O)CC(=O)c1ccc(OC)cc1,164% (active),–
Cc1ccc2nc(C)cc(N/N=C/c3cccnc3)c2c1,–,inactive
CCc1nnc(NC(=O)CCC(=O)N2CCN(C3CCCCC3)CC2)s1,–,inactive
COc1ccccc1C(=O)Nc1ccnn1C1CCN(CCCC2CCCC2)CC1,–,inactive
OC(c1cc(C(F)(F)F)nc2c(Cl)cc(Cl)cc12)C1CCCCN1 (stereo not given),–,inactive
CCCN(CCC)CCNC(=O)Cn1cnc2sc(C)c(S(=O)(=O)N3CCOCC3)c2c1=O,–,inactive
CCC(O)(CC)C(=O)NN(C(=O)CCl)c1ccccc1,–,inactive
COc1cc(/C=N/NC(=O)c2ccoc2C)ccc1OCCN1CCCCC1,–,inactive

# From PubChem BioAssay
